# Compound activity as filed in PubChem BioAssay.
# MrgX1 agonist = human MrgX1 receptor agonism, primary screen. MrgX1-HEK293 cells, Fluo-4 calcium fluorescence, agonist mode; hits give high values. B-score at 10 µM. hit rate 0.44% among 310,000. AID 588627;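 active means calcium response B-score plate-corrected fluorescence ratio at least 3 library SD, with starting fluorescence B-score inside 5 SD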
# Target sequence (Q96LB2 whole entry, looked up): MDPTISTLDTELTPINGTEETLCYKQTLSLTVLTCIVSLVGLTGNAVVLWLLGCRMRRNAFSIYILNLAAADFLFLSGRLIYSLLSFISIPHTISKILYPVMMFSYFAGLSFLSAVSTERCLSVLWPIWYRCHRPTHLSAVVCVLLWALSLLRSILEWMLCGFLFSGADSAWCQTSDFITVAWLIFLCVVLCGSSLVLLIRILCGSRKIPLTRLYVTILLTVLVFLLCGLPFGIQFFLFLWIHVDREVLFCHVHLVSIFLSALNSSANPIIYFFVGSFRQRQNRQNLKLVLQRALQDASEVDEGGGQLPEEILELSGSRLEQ
#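 Assay system: stable human MrgX1 HEK293 cell line. Quantity: 15,000 cells per well. Schedule: cells plated overnight, dye loaded 0.5 h 37 °C, 0.5 h room temperature. Detection: Fluo-4 NW calcium-flux fluorescence, kinetic read. Read-out basis: peak-minus-minimum fluorescence over baseline, converted to B scores. Control set: positive and negative control wells on each plate.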
# MrgX1 antag = human MrgX1 receptor antagonism, primary screen | Q96LB2 | MRGX1-HEK293 calcium flux, Fluo-4, BAM8-22 antagonism; hits give low values | B-score at 10 µM | hit rate 1.3% among 310,000 | AID 588676;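 active means calcium-response B-score plate-corrected more than 3 library SD below zero, starting fluorescence within 5 deviations, no agonist response on first addition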;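 further: peak minus trough fluorescence over baseline after final BAM8-22 challenge near maximal dose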
# RGS4 pot = RGS4 potentiation or activation; HEK293 M3R/inducible RGS4, carbachol calcium flux Fluo4; hits give low values; B-score at 10 µM; hit rate 0.92% among 310,000;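 active means B-score of the integrated calcium signal more than 4 SD below the library mean, with starting fluorescence not abnormally high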;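 further: negative B-score means reduced calcium response which marks RGS4 activation or potentiation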
#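 Material: Inducible-RGS4 HEK293 cells carrying M3 receptor; also added: carbachol at ECmax as muscarinic agonist stimulus; incubation: compound preincubation 20 min at room temperature before agonist; signal: Fluo4-AM (2 µM) calcium-flux fluorescence, kinetic read; measure: integrated calcium ratio converted to B score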
# MrgX1 allo act = human MrgX1 positive allosteric modulation, primary screen | hit rate 0.63% among 310,000 | MrgX1-HEK293, Fluo-4 calcium flux, FDSS; hits give high values | Q96LB2 | B-score at 10 µM;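 active means plate-corrected calcium response at least 3 library SD above typical, normal starting fluorescence, not activating the receptor alone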;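 further: compound read alongside a low EC10 to EC30 dose of BAM8-22 agonist; peak minus trough fluorescence over baseline measured at the second addition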
# RGS4 inh = human RGS4 inhibition; P49798; hit rate 0.45% among 310,000; B-score at 10 µM; HEK293 M3R/RGS4 inducible, Fluo-4 calcium flux; hits give high values; triggered by carbachol at its EC20; AID 463165;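 active means B-score, a plate-corrected calcium signal, over three deviations above library mean, with baseline fluorescence within five deviations of library mean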;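 further: RGS4 expression induced by doxycycline in cells with stable M3 receptor; B-score is computed from the integrated fluorescence ratio over baseline after carbachol; higher B-score means a larger calcium signal and so more RGS4 inhibition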
# Target sequence (P49798 whole entry, looked up): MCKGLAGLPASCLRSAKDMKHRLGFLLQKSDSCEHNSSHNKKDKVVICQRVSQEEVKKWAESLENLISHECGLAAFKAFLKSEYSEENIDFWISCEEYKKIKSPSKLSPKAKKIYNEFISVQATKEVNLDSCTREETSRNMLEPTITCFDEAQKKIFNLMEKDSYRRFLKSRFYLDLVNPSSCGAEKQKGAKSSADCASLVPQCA
# * hit, by the source's call; i = inactive; nt = not tested or not shown. Compounds with a hit are over-represented: about 3.5% of the library has one in this group of screens.
SMILES,MrgX1 agonist,MrgX1 antag,RGS4 pot,MrgX1 allo act,RGS4 inh
CCOc1ccc(C2CC(c3cccc(OC)c3)n3nc(N)nc3N2)cc1 (centres undefined),i,i,i,i,i
COc1ccc(-c2nn(-c3ccccc3)cc2/C=N/N=C(N)N)cc1OC,44.4*,i,i,i,i
Cc1nc(NCCCn2ccnc2)c2ccccc2n1,i,i,i,i,i
COc1ccccc1NC(=O)Nc1nc(CC(=O)N2CCN(c3ccccc3F)CC2)cs1,i,i,-7.08*,i,i
C=CCn1c(SCC(=O)c2ccc(Br)cc2)nnc1C(CC(C)C)NC(=O)c1cccs1 (centres undefined),i,-6.08*,i,i,i
C/C(=N\OCc1nc2ccccc2c(=O)n1/N=C/c1cc([N+](=O)[O-])ccc1O)c1ccccc1,i,i,i,7.34*,i
Nc1c(C(=O)N/N=C/c2cccnc2)oc2nc(-c3ccccc3)cc(-c3ccco3)c12,i,-6.24*,-8.94*,i,i
COc1ccc2cc(C(=O)C3CCCN(C(=O)Cc4c(C)noc4C)C3)ccc2c1 (centres undefined),i,i,i,i,i
CSc1ccccc1OCc1cc(C(=O)NC2CCc3ccccc32)no1 (centres undefined),i,i,i,i,i
O=C1c2ccccc2C(=O)c2c(NCCCN(CCO)CCO)cccc21,nt,nt,i,nt,i
Nc1c(C(=O)N/N=C/c2cccnc2)oc2nc(-c3ccco3)cc(-c3ccco3)c12,i,i,i,i,i
Cc1cc(NC(=O)CSc2nc3c(c(=O)n2-c2ccccc2)SC(C)C3)no1 (centres undefined),i,i,i,i,i
CCOC(=O)N1CCN(CC(=O)N2c3ccccc3Sc3ccccc32)CC1,i,i,i,i,i
Cc1ccccc1-n1c(C)nnc1SCC(=O)NNC(=O)c1ccccc1,i,i,i,i,i
Cc1sc2ncnc(N3CCC(C(=O)NNC(=O)COc4ccccc4F)CC3)c2c1C,i,i,-7.68*,i,i
CCOc1ccc(CCNC(=O)c2cccc(S(=O)(=O)N3CC(C)OC(C)C3)c2)cc1OCC (centres undefined),i,-6.47*,i,i,i
CCC(=O)Nc1nc(C)c(-c2csc(Nc3cccc(O)c3)n2)s1,i,-5.4*,-7.29*,i,i
Cc1nn(-c2ccccc2)c(Cl)c1/C=C1\SC(=S)NC1=O,i,-4.89*,i,i,i
CCOC(=O)CSC1=C(C#N)C(=O)NC(c2ccc(OC)cc2)S1 (centres undefined),i,i,i,i,i
Cn1c(=O)[nH]c(=O)c2c1nc(N1CCCC1)n2CCCSc1nc2ccccc2o1,i,i,i,i,i
O=C(Nc1cnn(C23CC4CC(CC(C4)C2)C3)c1)c1cnn2c(C(F)(F)F)cc(-c3ccco3)nc12,i,i,-8.53*,i,i
CC(C)c1ccc(N2C=Nc3ccc(C(C)C)cc3C2)cc1,i,i,-7.53*,i,i
CCN(CC)c1ccc(-c2nn3c(-c4n[nH]c5c4CCC5)nnc3s2)cc1,i,-12*,-7.19*,i,i
Cc1cc(OCc2cc(C(=O)N3CCC(Oc4cccnc4)CC3)no2)cc(C)c1Cl,i,i,-6.98*,i,i
COc1ccccc1NC(=O)Nc1nc(CC(=O)NCc2c(F)cccc2F)cs1,i,i,i,i,i
SMILES,MrgX1 agonist,MrgX1 antag,RGS4 pot,MrgX1 allo act,RGS4 inh
CN(c1ncnc(N)c1[N+](=O)[O-])C1CCCCC1,26.8*,i,i,i,i
CC(=O)Nc1ccc2nc3ccccc3nc2c1,i,i,i,i,i
CCCCn1c(SCC(=O)Nc2ccc(OC)cc2)nc2ccc(N3CCOCC3)cc2c1=O,i,i,i,i,i
CCOC(=O)Oc1ccc2oc(C)c(C(=O)OCCOC)c2c1,i,i,i,i,i
COc1ccc(F)cc1S(=O)(=O)NCCCn1ccnc1,i,i,i,i,i
CCn1cc([N+](=O)[O-])nc1C,i,-7.54*,i,i,i
CC1S/C(=N/N=C/c2ccco2)N(Cc2ccccc2)C1=O (centres undefined),i,i,i,8*,i
Cc1nc2c3cc(Cl)ccc3n(CCN3CCCCC3)c2s1,i,i,i,11.4*,i
CCC1CCCCN1S(=O)(=O)c1ccc(C(=O)Nc2nnc(-c3cccs3)o2)cc1 (centres undefined),65.2*,i,nt,i,nt
CN(C)S(=O)(=O)c1ccc(C(=O)Nc2ccc3ncccc3c2)cc1,i,i,i,i,i
CC1=NN(c2ccccc2)C(=O)C1N=Nc1cccc(O)c1 (centres undefined),i,i,i,i,i
CC(=O)CSc1nc2c(c(=O)[nH]c(=O)n2C)n1CCCc1ccccc1,i,i,i,i,i
COc1ccc(-c2nc(Cn3c(SCc4ccc(C)cc4)nc4ccncc43)c(C)o2)cc1OC,i,i,i,i,i
O=C(CSc1ccc(-c2ccc(F)cc2)nn1)N1CCCc2ccccc21,i,i,-7.4*,i,i
CC(C)CCNC(=S)Nc1ccc([N+](=O)[O-])cc1,i,i,i,i,i
COc1ccc(S(=O)(=O)N2CCc3ccccc32)cc1C(=O)OCC(=O)c1c(N)n(C)c(=O)n(C)c1=O,i,i,-9.62*,i,i
CCN1CCN(c2c(Cl)cccc2NC(=O)c2ccc([N+](=O)[O-])o2)CC1,i,i,-7.54*,i,i
CN1CCCN(C(=O)c2cc(-c3cccc4ccccc34)nc3ccccc23)CC1,34.6*,i,i,i,i
Cc1cccc(-c2oc3ccccc3c2-c2ccc3c(c2)OCO3)c1,i,-6*,i,i,i
CN(c1ccc(O)cc1)c1nc(-c2ccccc2)cs1,i,i,nt,i,nt
Cc1ccc(C2C=C(c3ccccc3)Nc3ncnn32)cc1 (centres undefined),i,i,i,7.81*,i
Cc1cccc(NC(=O)c2n[nH]c([N+](=O)[O-])c2Br)c1C,i,i,i,7.14*,i
N#Cc1ccsc1NC(=O)c1cccc([N+](=O)[O-])c1,i,i,i,i,i
Cc1cc(C(=O)COc2ccccc2Cl)c(C)n1-c1ccc2c(c1)OCO2,i,i,-7.51*,i,i
CCOc1cc(/C=C2/C(=O)ON=C2C)ccc1OCc1ccc(F)cc1,i,i,i,i,i
COC(=O)c1ccc(Cn2nc(C)c([N+](=O)[O-])c2C)o1,i,i,i,i,i
OCC1(CCOc2ccccc2)CCN(Cc2nc3ccc(F)cc3[nH]2)CC1,i,i,i,i,i
CCOC(=O)C1CCCN(C(=O)c2[nH]c3ccc(OC)cc3c2C)C1 (centres undefined),i,i,i,i,i
